Reference: PubChem BioAssay AID651560 (Sanford-Burnham Center for Chemical Genomics, 2012)
In all, about 360,000 compounds went through this assay and about 820 (0.23%) were called active. This is one part of a sample in which actives are shown more often than they occur.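 Rule for the calls: active = compounds that cut the enzyme signal by at least half of the control window in the single-dose screen; inactive = the rest.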

Target: Low molecular weight phosphotyrosine protein phosphatase (Homo sapiens) (UniProt P24666)
Assay: inhibition of human LMPTP-A enzyme – biochemical, fluorescence intensity, uHTS, primary screen (AID 651560);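 note: plate controls were DMSO wells with enzyme plus substrate for no effect and substrate without enzyme for full effect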
Conditions: recombinant LMPTP-A, OMFP fluorogenic substrate, at 20 µM, hits give high values
How it was run: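 Test system: LMPTP-A phosphatase enzyme; input: 0.625 nM LMPTP-A final; reagent: OMFP substrate, 400 µM final; compound dosing: 20 µM single dose, 3% DMSO; incubation: 50 min dark incubation at room temperature; measured by: endpoint fluorescence intensity from OMFP dephosphorylation; measure: % inhibition relative to no-enzyme and uninhibited control wells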

Low molecular weight phosphotyrosine protein phosphatase (Homo sapiens), sequence (P24666 whole entry, looked up): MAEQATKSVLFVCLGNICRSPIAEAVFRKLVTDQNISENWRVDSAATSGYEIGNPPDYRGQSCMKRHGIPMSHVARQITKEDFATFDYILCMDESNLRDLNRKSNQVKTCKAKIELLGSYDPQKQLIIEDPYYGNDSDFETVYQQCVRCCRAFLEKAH

inhibition, inactive:
CCOc1cccc(OCCCOc2cccc3cccnc23)c1 3.69%, COc1ccccc1N(CC(=O)NC1CCCC1)C(=O)C1(C)CC(=O)N=C2C=CC(C)=CN21 (centres undefined) -0.3%, O=C(CNC(=O)c1cc2c(s1)CCC2)Nc1ccccc1Br 5.93%, CN(CC(=O)Nc1ccc(Cl)cc1)C(=O)CNC(=O)c1ccc2ccccc2c1 0.862%, C[C@H](CO)N1C[C@H](C)[C@H](CN(C)C(=O)Nc2ccc3c(c2)OCO3)Oc2ncc(Br)cc2C1=O -2.87%, COc1cc(CCN=Cc2ccccc2O)c([N+](=O)[O-])cc1OC 0.174%, COc1ccc(N(C)S(=O)(=O)c2cccc3nsnc23)cc1 -1.17%, C=CCn1c(Oc2ccc(C(=O)OC)cc2)nc2c1c(=O)n(C)c(=O)n2C -1.9%, COc1ccc(C(O)c2nc(-c3ccc4c(c3)OCO4)cs2)cc1 (centres undefined) 0.808%, CCOC(=O)Cc1cc(=O)[nH]c(/N=C(\N)Nc2ccc(OC)cc2)n1 -0.31%, Cn1c(SCC(=O)Nc2ccc(Cl)cc2)nc(O)cc1=O -0.456%, CCOc1cc2[nH]c(=S)n(Cc3ccc(C(=O)N4CCN(C)CC4)cc3)c(=O)c2cc1OCC 1.07%, Cc1ccccc1NC(=O)Cc1nc(COC(=O)CNC(=O)c2ccc(Cl)cc2Cl)cs1 0.684%, CCCCN(C(=O)C1CCC1)c1c(N)n(Cc2ccccc2)c(=O)[nH]c1=O -1.05%, C[C@@H]1CN([C@@H](C)CO)C(=O)CCCn2nncc2CO[C@@H]1CN(C)S(=O)(=O)c1ccc(-c2ccccc2)cc1 -1.91%, O=C(c1ccccc1)c1ccc2nc(N3CCCCC3)c3nncn3c2c1 2.58%, CC1(C)CC(=O)C2=C(C1)N=C1SCCC(=O)N1C2c1ccc(C(F)(F)F)cc1 (centres undefined) 0.279%, CCN1CCN(C(=O)c2cc3cc4ccc(OC)cc4nc3s2)CC1 0.833%, O=C(NCc1ccc2c(c1)OCO2)c1sccc1Br -0.435%, Cn1c(=O)c2c(ncn2CC(=O)N/N=C/c2cn[nH]c2-c2ccc(F)cc2)n(C)c1=O -0.239%, C=CCOc1cccc(C2C(C(=O)c3ccc(C)o3)=C(O)C(=O)N2c2nnc(C)s2)c1 (centres undefined) 0.72%

inhibition, active:
Cc1ccc(C(=O)NNC(=O)c2cc3cc4ccccc4nc3s2)cc1 50.6%, O=C(NN=Cc1ccccc1O)NN=Cc1ccccc1O 61.8%, C=CC1=C(C(=O)O)N2C(=O)[C@@H](NC(=O)/C(=N/OCC(=O)O)c3csc(N)n3)[C@H]2SC1 77.9%
